Experimental data taken from ChEMBL document CHEMBL1140799, “Novel heterocycle-substituted pyrimidines as inhibitors of NF-kappaB transcription regulation related to TNF-alpha cytokine release” (Bioorg Med Chem Lett, 2008).
Activity calls are given as the source filed them. No cut-off for these calls is given here.

Tests used:
Mus musculus [1] = experiment: Inhibition of LPS-induced TNFalpha release in BALB/c mouse at 50 mg/kg; format: functional
Method in brief: (§1)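 Oral dosing of BALB/c mice 30 min before LPS challenge (0.1 mg/kg ip). Serum TNF-α determined 90 min after LPS. BIRB796 (p38 MAP kinase inhibitor) served as reference compound.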

[2] = biological target: Glycogen synthase kinase-3 beta (Homo sapiens, UniProt P49841); experiment: Inhibition of GSK3-beta
[3] = (§2) Inhibition of NF-kappaB-mediated transcriptional activation in human A549 cells; format: cell-based
Jurkat = experiment: (§3) Inhibition of AP1-mediated transcriptional activation in human Jurkat cells; format: cell-based
THP-1 = experiment: Inhibition of LPS-induced TNFalpha production in human THP1 cells; format: functional, cell-based
Method in brief: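 THP-1 monocytes seeded at 1 × 10⁶ cells/mL in 1% FCS medium and left overnight. Compound pretreatment for 1 h, then LPS stimulation for 24 h. TNF-α in supernatants measured by sandwich ELISA. IC50 is the mean of n = 3 repeat experiments, SD given.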

Mus musculus [4] = experiment: Inhibition of LPS-induced TNFalpha release in BALB/c mouse at 300 mg/kg relative to […]; format: functional; method in brief: as §1
[5] = as §3; format: cell-based
A549 = experiment: as §2; format: cell-based

SMILES | IC50 [2] | IC50 [3] | Activity [2] | IC50 [5] | Activity (Jurkat) | further results
Cc1ccc(-n2nc(C(C)(C)C)cc2NC(=O)Nc2ccc(OCCN3CCOCC3)c3ccccc23)cc1 [DORAMAPIMOD] | – | – | – | – | – | inhibition in vivo at 50 mg/kg (Mus musculus [1]): 93%
COc1ccccc1C(=O)N1CCN(c2nc3[nH]nc(NC(=O)C4CC4)c3cc2F)CC1 | – | 13.1 µM | inactive | – | inactive | –
C1=CC2C(c3ccnc(Nc4ccccc4)n3)=C(c3ccccc3)NN2C=C1 (configuration not stated) | 0.06 µM | 1.7 µM | – | 0.7 µM | – | –
COCCn1cc(-c2ccnc(Nc3ccccc3)n2)c2cccnc21 | 1.05 µM | 5.6 µM | – | 11.4 µM | – | –
Cc1ccc(Cl)cc1Nc1nccc(C2=CNN3C=CC=CC23)n1 (configuration not stated) | 10.6 µM | 4.3 µM | – | 4.9 µM | – | –
O=C(Nc1n[nH]c2nc(N3CCN(C(=O)c4ccc(F)cc4F)CC3)c(F)cc12)C1CC1 | – | 19.3 µM | inactive | – | inactive | –
O=C(Nc1n[nH]c2nc(N3CCNCC3)c(F)cc12)C1CC1 | – | – | inactive | – | inactive | Activity (A549): inactive

The remaining compounds from weak to strong by IC50 [3], led by results:

IC50 [2] | IC50 [3] | Activity [2] | IC50 [5] | SMILES | Activity (Jurkat) | further results
– | 10.9 µM | inactive | – | COc1ccccc1N1CCN(c2nc3[nH]nc(NC(=O)C4CC4)c3cc2F)CC1 | inactive | Activity (THP-1): inactive
0.32 µM | 10.4 µM | – | – | COCCn1cc(-c2ccnc(Nc3ccccc3)n2)c2ccccc21 | inactive | –
– | 9.4 µM | inactive | – | O=C(Nc1n[nH]c2nc(N3CCN(S(=O)(=O)c4ccccc4C(F)(F)F)CC3)c(F)cc12)C1CC1 | inactive | –
0.14 µM | 7.8 µM | – | – | COCCn1cc(-c2ccnc(Nc3cccc(OC)c3)n2)c2ccccc21 | inactive | –
0.03 µM | 1.9 µM | – | 1.6 µM | COc1cccc(Nc2nccc(C3=C(c4ccccc4)NN4C=CC=CC34)n2)c1 (configuration not stated) | – | –
2.2 µM | 1.4 µM | – | – | COCCn1cc(-c2ccnc(Nc3cccc(OC)c3)n2)c2cccnc21 | inactive | IC50 (THP-1): 0.99 µM; inhibition in vivo at 300 mg/kg (Mus musculus [4]): 89%
0.1 µM | 1 µM | – | 1.8 µM | COc1cccc(Nc2nccc(C3=CNN4C=CC=CC34)n2)c1 (configuration not stated) | – | –
0.15 µM | 0.6 µM | – | 0.9 µM | C1=CC2C(c3ccnc(Nc4ccccc4)n3)=CNN2C=C1 (configuration not stated) | – | IC50 (THP-1): 0.14 µM
